ChEMBL document CHEMBL2057128, “Chemoenzymatic synthesis and biological evaluation of 2- and 3-hydroxypyridine derivatives against Leishmania mexicana” (Bioorg Med Chem, 2012)
Converted amounts (≈) assume the structure as drawn. The source made the active and inactive calls. No cut-off for these calls is given here.

Test system: Leishmania mexicana
Assay: Antileishmanial activity against promastigote form of Leishmania mexicana measured every 2 days for 10 days by neubauer chamber analysis
Format: functional, organism-based
Settings: not given
Method in brief: (§1)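 Promastigotes grown at 28 °C in cell-free medium (Na2HPO4, KCl, glucose, pH about 7.5) supplemented after sterilization with penicillin (100 IU/mL), streptomycin, haemin and 20% v/v heat-inactivated fetal calf serum. Cultures started from exponential-phase inocula, shaken manually twice daily, compounds added with DMSO at 0.1% final. Parasites counted in a Neubauer chamber every two days over 10 days.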

Row | IC50 [µg/mL] | SMILES
1 | 16 (≈ 57.3 µM) | OCCCCCCCCCCCCOc1cccnc1
2 | 20 (≈ 68.2 µM) | CC(=O)OCCCCCCCCCCOc1cccnc1
3 | 12 (≈ 37.3 µM) | CC(=O)OCCCCCCCCCCCCOc1cccnc1

Row | SMILES | IC50 [µg/mL]
4 | CN[C@@H]1[C@@H](O)[C@@H](O[C@@H]2[C@@H](O)[C@H](O[C@H]3O[C@H]([C@@H](C)O)[C@@H](O)[C@H](O)[C@H]3N)[C@@H](N)C[C@H]2N)OC[C@]1(C)O [GENETICIN] | 50 (≈ 101 µM)

Test system: Leishmania mexicana
Assay: Antileishmanial activity against promastigote form of Leishmania mexicana from 10 to 50 ug/mL measured every 2 days for 10 days by neubauer chamber analysis
Format: functional, organism-based
Settings: not given
Method in brief: as §1

Row | SMILES | Activity
5 | OCCCCCCCCCOc1ccccn1 | inactive
6 | CCC(=O)OCCCCCCCCCCCOc1cccnc1 | inactive
7 | OCCCCCCCCCCCCOc1ccccn1 | inactive
8 | CC(=O)OCCCCCCCCCCCCOc1ccccn1 | inactive
9 | CC(=O)OCCCCCCCCCCCOc1cccnc1 | inactive
10 | CC(=O)OCCCCCCCCCCCOc1ccccn1 | inactive
11 | CC(=O)OCCCCCCCCCOc1ccccn1 | inactive
12 | CC(=O)OCCCCCCCOc1ccccn1 | inactive
13 | OCCCCCCCCCCOc1cccnc1 | inactive
14 | OCCCCCCCOc1cccnc1 | inactive
15 | CC(=O)OCCCCCCCOc1cccnc1 | inactive
16 | OCCCCCCCCCCOc1ccccn1 | inactive
17 | OCCCCCCCCCOc1cccnc1 | inactive
18 | OCCCCCCOc1cccnc1 | inactive
19 | OCCCCCCCCOc1ccccn1 | inactive
20 | CC(=O)OCCCCCCOc1cccnc1 | inactive
21 | OCCCCCCCCOc1cccnc1 | inactive
22 | CC(=O)OCCCCCCOc1ccccn1 | inactive
23 | OCCCCCCCCCCCOc1ccccn1 | inactive
24 | CCC(=O)OCCCCCCCCCCCOc1ccccn1 | inactive
25 | OCCCCCCCOc1ccccn1 | inactive
26 | CC(=O)OCCCCCCCCOc1ccccn1 | inactive
27 | CC(=O)OCCCCCCCCCCOc1ccccn1 | inactive
28 | OCCCCCCCCCCCOc1cccnc1 | inactive
29 | OCCCCCCOc1ccccn1 | inactive
30 | CC(=O)OCCCCCCCCOc1cccnc1 | inactive

Test system: Leishmania mexicana
Assay: Growth inhibition of promastigote form of Leishmania mexicana at 20 ug/mL measured after 1 day by neubauer chamber analysis
Format: functional
Settings: 24 h, read-out: GI

Row | SMILES | inhibition of growth at 20 µg/mL [%]
31 | OCCCCCCCCCCCCOc1cccnc1 | 50
32 | CC(=O)OCCCCCCCCCCCCOc1cccnc1 | 50

Test system: Leishmania mexicana
Assay: Growth inhibition of promastigote form of Leishmania mexicana at 20 ug/mL measured after 10 days by neubauer chamber analysis
Format: functional
Settings: 240 h, read-out: GI
Method in brief: as §1

Row | SMILES | inhibition of growth at 20 µg/mL [%]
33 | OCCCCCCCCCCCCOc1cccnc1 | 95
34 | CC(=O)OCCCCCCCCCCCCOc1cccnc1 | 80

Test system: Leishmania mexicana
Assay: Growth inhibition of promastigote form of Leishmania mexicana at 10 ug/mL measured after 6 days by neubauer chamber analysis
Format: functional
Settings: 144 h, read-out: GI
Method in brief: as §1

Row | SMILES | inhibition of growth at 10 µg/mL [%]
35 | OCCCCCCCCCCCCOc1cccnc1 | 25
36 | CC(=O)OCCCCCCCCCCCCOc1cccnc1 | 25
